Activity calls are given as the source filed them. The calls are words filed in the database; no cut-off is given here.
Key:
[1] = Cytotoxicity against HEK293T cells assessed as cell viability at 10 uM after 24 hrs by MTT assay relative to control; type: cell-based, HEK-293T; details: human, read-out: Activity
In short: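 HEK 293T cells in DMEM/10% FBS at 37 °C, 5% CO2, exposed to compounds at 10 μM for 24 h in triplicate. MTT (2.5 mg/mL) added for 4 h, then DMSO. Absorbance read at 492 nm after 20 min shaking. Survival = (A sample − A blank)/(A control − A blank) × 100%.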

[2] = biological target: T1, Oxysterols receptor LXR-alpha (Homo sapiens) (UniProt Q13133); test: Activation of human LXRalpha expressed in HEK293 cells co-expressing human RXRalpha at 10 uM after 20 hrs by luciferase reporter gene assay; type: cell-based
T1 sequence (whole entry): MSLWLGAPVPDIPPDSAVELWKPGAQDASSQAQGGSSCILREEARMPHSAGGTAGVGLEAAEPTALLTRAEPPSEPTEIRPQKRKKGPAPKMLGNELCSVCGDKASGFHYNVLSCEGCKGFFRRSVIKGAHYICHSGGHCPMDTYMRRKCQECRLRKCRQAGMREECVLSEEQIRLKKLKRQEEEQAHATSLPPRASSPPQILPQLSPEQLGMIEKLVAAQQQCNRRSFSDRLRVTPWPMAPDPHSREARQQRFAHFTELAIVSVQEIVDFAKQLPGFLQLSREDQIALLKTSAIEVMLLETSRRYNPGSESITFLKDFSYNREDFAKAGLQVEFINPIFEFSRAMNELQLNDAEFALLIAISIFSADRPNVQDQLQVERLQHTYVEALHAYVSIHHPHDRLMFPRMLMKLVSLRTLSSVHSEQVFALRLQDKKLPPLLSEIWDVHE
In short: (§1)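 HEK 293T cells seeded at 3 × 10^4/well and attached 12 h. Cotransfected by lipofection with hLXRα or rLXRβ receptor plasmid plus hRXRα, a DR-4 LXRE firefly luciferase reporter and a CMV renilla control. Compounds added 10 h later; 0.1% DMSO vehicle. Luminescence read 20 h after treatment, firefly normalized to renilla, fold over vehicle; mean ± SD, three independent experiments.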

[3] = biological target: T2, Oxysterols receptor LXR-beta (Rattus norvegicus) (UniProt Q62755); test: Activation of rat LXRbeta expressed in HEK293 cells co-expressing human RXRalpha at 10 uM after 20 hrs by luciferase reporter gene assay; type: cell-based; in short: as §1
T2 sequence (whole entry): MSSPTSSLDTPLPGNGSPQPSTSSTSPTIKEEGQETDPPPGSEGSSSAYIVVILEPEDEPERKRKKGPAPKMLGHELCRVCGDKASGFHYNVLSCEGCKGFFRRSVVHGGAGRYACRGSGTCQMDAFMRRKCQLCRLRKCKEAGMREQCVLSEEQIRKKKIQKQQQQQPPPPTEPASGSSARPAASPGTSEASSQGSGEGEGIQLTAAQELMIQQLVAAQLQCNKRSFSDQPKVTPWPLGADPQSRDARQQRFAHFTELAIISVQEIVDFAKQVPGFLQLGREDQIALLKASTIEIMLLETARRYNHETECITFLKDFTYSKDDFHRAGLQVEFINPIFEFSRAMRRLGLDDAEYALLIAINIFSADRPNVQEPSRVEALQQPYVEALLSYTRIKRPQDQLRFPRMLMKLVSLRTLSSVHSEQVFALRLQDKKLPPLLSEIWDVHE

Mus musculus [4] = species: Mus musculus; test: Activation of LXR in mouse 3T3L1 preadipocytes assessed as decrease in triglyceride level up to 10 uM […] measured on day 6 by Oil Red O staining based assay; type: cell-based
In short: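 3T3-L1 adipocytes differentiated over 6 days (IBMX/dexamethasone/insulin/biotin for 3 days, then insulin only), compound in DMSO present throughout. Day 6 cells fixed in 4% formaldehyde for 1 h at room temperature, then stained with 0.35% Oil Red O stock diluted 3:2 in water for 30 min at 60 °C. Washed, then imaged at 4× magnification.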

Mus musculus [5] = species: Mus musculus; test: Activation of LXR in mouse 3T3L1 preadipocytes assessed as decrease in triglyceride level for 3 days measured on day 6; type: cell-based
In short: (§2)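 3T3-L1 cells grown in DMEM/10% FBS. Two days post-confluence (day 0), switched to differentiation medium (insulin 2 μg/mL, dexamethasone 100 ng/mL, IBMX 0.5 mM, biotin 10 ng/mL) for 3 days, then insulin-only medium for 3 more days. Compounds in DMSO (<0.1%) present throughout differentiation. Day 6 cells PBS-washed and lysed, TG measured by kit, expressed relative to vehicle; mean ± SD, three independent experiments.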

Mus musculus [6] = species: Mus musculus; test: Activation of LXR in mouse 3T3L1 preadipocytes assessed as decrease in triglyceride level at 1 to 10 uM for 3 days measured on day 6; type: cell-based; in short: as §2

**Q.** With `Cc1cc2c(c(C)c1CCO[C@@H]1O[C@H](CO)[C@@H](O)[C@H](O)[C@H]1O)C(=O)[C@@H](C)[C@@H]2O` as the compound, how does the viability at 24 h, 10 µM [1] read?
**A.** 100%

**Q.** Which results are given for `O=C(O)Cc1cccc(OCCCN(Cc2cccc(C(F)(F)F)c2Cl)CC(c2ccccc2)c2ccccc2)c1`?
**A.** Activity [2]: Active; Activity [3]: Active

**Q.** Which viability at 24 h, 10 µM [1] does the source give for `CC1(C)C[C@@H](O[C@@H]2O[C@H](CO)[C@@H](O)[C@H](O)[C@H]2O)C[C@]2(C)[C@@H]1CC[C@@]13C[C@@H](CC[C@H]12)[C@](C)(O)C3` here?
**A.** 100%

**Q.** For `CC1(C)C[C@@H](O)C[C@]2(C)[C@@H]1[C@H](O)C[C@@]13C[C@@H](CC[C@H]12)[C@](C)(O)C3`, which Activity (Mus musculus [4]) is on record?
**A.** Active

**Q.** What about the viability at 24 h, 10 µM [1] of the same compound?
**A.** 100%

**Q.** And the Activity (Mus musculus [5])?
**A.** Dose-dependent effect

**Q.** For `Cc1cc2c(c(C)c1CCO)C(=O)[C@@](C)(O)[C@@H]2O`, which viability at 24 h, 10 µM [1] is on record?
**A.** 100%

**Q.** Which viability at 24 h, 10 µM [1] does the source give for `C=C1[C@@H]2CC[C@H]3[C@]4(C)C[C@H](O[C@@H]5O[C@H](CO)[C@@H](O)[C@H](O)[C@H]5O)CC(C)(C)[C@H]4CC[C@]3(C2)[C@H]1O` here?
**A.** 100%

**Q.** With `C=C1[C@@H]2CC[C@H]3[C@]4(C)C[C@H](O)CC(C)(C)[C@H]4[C@H](O)C[C@]3(C2)[C@H]1O` as the compound, how does the viability at 24 h, 10 µM [1] read?
**A.** 100%

**Q.** For `Cc1cc2c(c(C)c1CCO)C(=O)[C@](C)(O)[C@@H]2O`, which viability at 24 h, 10 µM [1] is on record?
**A.** 100%

**Q.** For `Cc1cc2c(c(CO)c1CCO)C(=O)[C@](C)(CO)[C@@H]2O`, which viability at 24 h, 10 µM [1] is on record?
**A.** 100%

**Q.** For `Cc1cc2c(c(CO)c1CCO)C(=O)[C@H](C)[C@@H]2O`, which viability at 24 h, 10 µM [1] is on record?
**A.** 100%

**Q.** With `Cc1cc2c(c(C)c1CCO)C(=O)[C@](C)(CO)[C@@H]2O` as the compound, how does the viability at 24 h, 10 µM [1] read?
**A.** 100%

**Q.** For `Cc1c(CCO)c(CO)cc2c1C(=O)[C@@H](C)[C@@H]2O`, which viability at 24 h, 10 µM [1] is on record?
**A.** 100%

**Q.** Which results are given for `CC1(C)C[C@@H](O)C[C@]2(C)[C@@H]1[C@H](O)C[C@@]13C[C@@](O)(CC[C@H]12)[C@](C)(O)C3`?
**A.** Activity (Mus musculus [4]): Active; viability at 24 h, 10 µM [1]: 100%; Activity (Mus musculus [5]): Dose-dependent effect

**Q.** Which results are given for `Cc1c(CCO)c(CO)cc2c1C(=O)[C@H](C)[C@@H]2O`?
**A.** Activity (Mus musculus [4]): Active; Activity [2]: Active; viability at 24 h, 10 µM [1]: 100%; Activity [3]: Active; Activity (Mus musculus [5]): Dose-dependent effect

**Q.** With `Cc1cc2c(c(C)c1CCO[C@@H]1O[C@H](CO)[C@@H](O)[C@H](O)[C@H]1O)C(=O)[C@H](C)[C@@H]2O` as the compound, how does the viability at 24 h, 10 µM [1] read?
**A.** 100%

**Q.** With `CC1(C)C[C@@H](O)C[C@]2(C)[C@@H]1CC[C@@]13C[C@@H](CC[C@@H]21)[C@@](O)(CO)[C@@H]3O` as the compound, how does the viability at 24 h, 10 µM [1] read?
**A.** 100%

**Q.** Which viability at 24 h, 10 µM [1] does the source give for `Cc1cc2c(c(CO)c1CCO)C(=O)[C@@H](C)[C@@H]2O` here?
**A.** 100%

**Q.** With `C=C1[C@@H]2CC[C@H]3[C@]4(C)C[C@H](O)CC(C)(C)[C@H]4CC[C@]3(C2)[C@H]1O` as the compound, how does the viability at 24 h, 10 µM [1] read?
**A.** 100%

**Q.** With `COc1ccc2cc3[n+](cc2c1OC)CCc1cc2c(cc1-3)OCO2` as the compound, how does the Activity (Mus musculus [6]) read?
**A.** Active

**Q.** For `Cc1cc2c(c(C)c1CCO)C(=O)C(C)(C)[C@@H]2O`, which viability at 24 h, 10 µM [1] is on record?
**A.** 100%

**Q.** With `Cc1cc2c(c(C)c1CCO)C(=O)[C@H](C)[C@@H]2O` as the compound, how does the viability at 24 h, 10 µM [1] read?
**A.** 100%

**Q.** Which viability at 24 h, 10 µM [1] does the source give for `Cc1cc2c(c(C)c1CCO[C@@H]1O[C@H](CO)[C@@H](O)[C@H](O)[C@H]1O)C(=O)C(C)(C)[C@H]2O` here?
**A.** 100%

**Q.** For `Cc1cc2c(c(C)c1CCO)C(=O)[C@@H](C)[C@@H]2O`, which Activity (Mus musculus [4]) is on record?
**A.** Active

**Q.** What about the viability at 24 h, 10 µM [1] of the same compound?
**A.** 100%

**Q.** What about the Activity (Mus musculus [5]) of the same compound?
**A.** Dose-dependent effect

**Q.** With `Cc1cc2c(c(CO)c1CCO)C(=O)[C@@](C)(O)C2=O` as the compound, how does the viability at 24 h, 10 µM [1] read?
**A.** 100%

From ChEMBL document CHEMBL3997777, “Pterosin Sesquiterpenoids from Pteris cretica as Hypolipidemic Agents via Activating Liver X Receptors” (J Nat Prod, 2016)
